The source of these data is ChEMBL document CHEMBL4732111, “A greener protocol for the synthesis of phosphorochalcogenoates: Antioxidant and free radical scavenging activities” (Eur J Med Chem, 2021).

The nature of series [1]: Drug metabolism in TsOH assessed as tetraethyl diphosphate formation measured after 2 hrs by 31P-[1H] NMR spectroscopy.
The nature of series [2]: Stability of compound exposed to blue LED light using DCM as solvent assessed as parent compound remaining measured after 2 hrs by 31P-[1H] NMR spectroscopy. The series is classed as physicochemical. The conditions noted are these: DCM solution exposed to blue LED light, read-out: Stabilty.
The nature of series [3]: Antioxidant activity assessed as ABTS radical scavenging activity at 100 uM relative to control. The series is classed as functional. The gist of the method: (§1)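 Compounds at 10–500 µM mixed with ABTS•+ solution; scavenging read as fall in absorbance at 734 nm, expressed as percent scavenging relative to vehicle. Trolox 10 µM as positive control. Mean ± SEM, n = 3; one-way ANOVA with Tukey.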

The nature of series [4]: Toxicity in Swiss mouse assessed as change in plasma AST level at 10 mg/kg, ig measured after 30 mins (reference value: 148 +/- 8.08 […]). The class given is organism-based. The conditions noted are these: in vivo, po, 0.5 h. The gist of the method:
(§2)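 Swiss mice dosed intragastrically at 10 mg/kg (control canola oil 10 mL/kg). After 30 min, blood taken by heart puncture into heparin under light isoflurane anesthesia. Plasma obtained at 200 g for 10 min, hemolyzed samples discarded. ALT, AST, urea and creatinine measured with commercial kits. 5–6 mice per group; Student's t-test.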

Series [5] in a line: Antioxidant activity assessed as DPPH radical scavenging activity at 500 uM incubated for 30 mins under dark condition relative to control. The series is classed as functional. The gist of the method: (§3)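 Compounds at 10–500 µM mixed with ethanolic DPPH solution. Incubated 30 min at 30 °C in the dark, then absorbance read at 517 nm. Scavenging expressed as percent relative to vehicle; Trolox 10 µM as positive control. Mean ± SEM, n = 3; one-way ANOVA with Tukey.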
For orientation: DPPH is a stable violet radical that fades when it is reduced.

The test system of series [6] is Brain. Put plainly: Antioxidant activity in Swiss mouse brain cerebral tissue assessed as inhibition of sodium azide-induced reactive species production by measuring fluorescence unit at 10 uM by DCHF-DA dye based spectrofluorimetric method (reference value: 139 +/- 26.8 U). The class given is functional.
Series [7] is described as follows: Antioxidant activity assessed as ferric ion reducing activity by measuring absorbance at 100 uM measured after 40 mins by FRAP assay (reference value: 0.11 +/- 0.02). The class given is functional. The gist of the method:
(§4)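 Compounds at 10–500 µM mixed with FRAP reagent (FeCl3, triazine and sodium acetate buffer pH 3.2; 10:1:1). Incubated 40 min at 37 °C in the dark; absorbance reported. Vehicle and Trolox 10 µM as controls. Mean ± SEM, n = 3; one-way ANOVA with Tukey versus vehicle.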

Series [8] is described as follows: Antioxidant activity assessed as DPPH radical scavenging activity at 100 uM incubated for 30 mins under dark condition relative to control. The class given is functional. The procedure, abridged:
as §3

A short description of series [9]: Ex vivo antioxidant activity in Swiss mouse assessed as inhibition of canola oil-induced lipid peroxidation in kidney by measuring TBARS level at 10 mg/kg, ig measured after 30 mins (reference value: 438.20 +/- 27.59 /g). Conditions: 0.5 h. The series is classed as functional.
Series [10] relates to Brain. Put plainly: Antioxidant activity in Swiss mouse brain cerebral tissue assessed as inhibition of sodium azide-induced reactive species production by measuring fluorescence unit at 500 uM by DCHF-DA dye based spectrofluorimetric method (reference value: 139 +/- 26.8 U). The class given is functional.
The nature of series [11]: Antioxidant activity assessed as ferric ion reducing activity by measuring absorbance at 10 uM measured after 40 mins by FRAP assay (reference value: 0.11 +/- 0.02). The series is classed as functional. The procedure, abridged:
as §4

Series [12] is described as follows: Antioxidant activity assessed as DPPH radical scavenging activity at 10 uM incubated for 30 mins under dark condition relative to control. The class given is functional. The gist of the method:
as §3

Series [13] relates to Brain. Nature of the series: Antioxidant activity in Swiss mouse brain cerebral tissue assessed as inhibition of sodium azide-induced reactive species production by measuring fluorescence unit at 100 uM by DCHF-DA dye based spectrofluorimetric method (reference value: 139 +/- 26.8 U). The class given is functional.
Series [14] in a line: Antioxidant activity assessed as ABTS radical scavenging activity at 10 uM relative to control. The series is classed as functional. The procedure, abridged: as §1
The nature of series [15]: Ex vivo antioxidant activity in Swiss mouse assessed as inhibition of canola oil-induced glutathione peroxidase activity in brain by measuring oxidation of NADPH at 10 mg/kg, ig measured after 30 mins by spectrophotometric method (reference value: 12.8 +/- 2.28 nmol/g). The series is classed as functional. The conditions noted are these: 0.5 h. The gist of the method:
(§5)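 Swiss mice dosed orally at 10 mg/kg (vehicle canola oil); brain S1 prepared 30 min later. SOD measured as inhibition of epinephrine autoxidation in Na2CO3 50 mM pH 10.3 at 480 nm, one unit = 50% inhibition at 26 °C. GPx measured as NADPH decay coupled to glutathione reductase with H2O2 and GSH. Mean ± SEM, 6 mice per group; Student's t-test.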

A short description of series [16]: Antioxidant activity assessed as DPPH radical scavenging activity at 50 uM incubated for 30 mins under dark condition relative to control. The class given is functional. The procedure, abridged: as §3
In series [17] the test system is Brain. Nature of the series: Antioxidant activity in Swiss mouse brain cerebral tissue assessed as inhibition of SNP-induced lipid peroxidation by measuring TBARS level at 10 uM incubated for 1 hr relative to control. The class given is functional, tissue-based. Set-up: scale not given: the % may be the effect or the level left. The procedure, abridged: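 Whole brain of male adult Swiss mice homogenized in cold 50 mM Tris-HCl pH 7.4 (1/5 w/v) and spun 2400 g, 10 min, 4 °C; supernatant S1 used. Peroxidation induced with sodium nitroprusside in the presence of compound. Then SDS 8.1%, TBA 0.8% and acetic acid/HCl pH 3.4 added, heated 95 °C for 2 h; MDA measured as marker. Trolox 10 µM as positive control. n = 3; one-way ANOVA with Tukey versus induced.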

A short description of series [18]: Ex vivo antioxidant activity in Swiss mouse assessed as inhibition of canola oil-induced superoxide dismutase activity in brain by measuring SOD activity at 10 mg/kg, ig measured after 30 mins by spectrophotometric method (reference value: 25.44 +/- 4.12 U/min). Conditions: 0.5 h. The class given is functional. The procedure, abridged: as §5
Series [19] in a line: Toxicity in Swiss mouse assessed as change in plasma creatinine level at 10 mg/kg, ig measured after 30 mins (reference value: 1.77 +/- 0.05 mg/dl). Conditions: in vivo, po, 0.5 h. The class given is organism-based. The procedure, abridged: as §2
Series [20] is described as follows: Toxicity in Swiss mouse assessed as change in plasma urea level at 10 mg/kg, ig measured after 30 mins (reference value: 90.31 +/- 0.74 mg/dl). The series is classed as organism-based. The conditions noted are these: in vivo, po, 0.5 h. The gist of the method: as §2
Series [21] in a line: Antioxidant activity assessed as ferric ion reducing activity by measuring absorbance at 50 uM measured after 40 mins by FRAP assay (reference value: 0.11 +/- 0.02). The class given is functional. The gist of the method: as §4
Series [22] is described as follows: Toxicity in Swiss mouse assessed as change in plasma ALT level at 10 mg/kg, ig measured after 30 mins (reference value: 110.90 +/- 12.4 IU/L). The class given is organism-based. The conditions noted are these: in vivo, po, 0.5 h. The gist of the method:
as §2

The nature of series [23]: Ex vivo antioxidant activity in Swiss mouse assessed as inhibition of canola oil-induced lipid peroxidation in brain by measuring TBARS level at 10 mg/kg, ig measured after 30 mins (reference value: 91.91 +/- 9.38 /g). The class given is functional. The conditions noted are these: 0.5 h.
In series [24] the test system is Brain. Put plainly: Antioxidant activity in Swiss mouse brain cerebral tissue assessed as inhibition of sodium azide-induced reactive species production by measuring fluorescence unit at 50 uM by DCHF-DA dye based spectrofluorimetric method (reference value: 139 +/- 26.8 U). The class given is functional.
Series [25] in a line: Ex vivo antioxidant activity in Swiss mouse assessed as inhibition of canola oil-induced lipid peroxidation in liver by measuring TBARS level at 10 mg/kg, ig measured after 30 mins (reference value: 271.5 +/- 43.88 /g). The class given is functional. Conditions: 0.5 h.
Series [26] can be described thus: Antioxidant activity assessed as ABTS radical scavenging activity at 50 uM relative to control. The class given is functional. The gist of the method:
as §1

Series [27] is described as follows: Antioxidant activity assessed as ferric ion reducing activity by measuring absorbance at 500 uM measured after 40 mins by FRAP assay (reference value: 0.11 +/- 0.02). The series is classed as functional. The procedure, abridged: as §4

With `CCOP(=O)(OCC)[Te]c1ccccc1`, the Drug metabolism result in series [1] is “Metabolite detected”. For the same molecule, the remaining at 2 h in series [2] came out at 20%.

Take `COP(=O)(OC)[Se]c1ccc(C)cc1`: the Activity in series [3] was determined as 29.9%; in series [4], 147.4 IU/L; in [5], 3.62%; in series [6], 70.3 U; in series [7] it was 0.17; in series [8] it was 9.87%. For the same molecule, the Activity is 455.4 g⁻¹ in [9]; 62.7 U in series [10]; 0.14 in [11]; 12.2% in series [12]; 70.1 U in [13]; 11.5% in [14]. Further, the Activity came out at 7.48 nmol/g in series [15]; 6.83% in series [16]; 73% in series [17]; 7.37 U/min in series [18]; 1.96 mg/dL in series [19]; 80.24 mg/dL in series [20]. In addition, the Activity amounted to 0.17 in [21]; 119 IU/L in series [22]; 54.79 g⁻¹ in series [23]; 84.9 U in series [24]; 199.9 g⁻¹ in series [25]; 12.5% in series [26]. The Activity in series [27] was found to be 0.29.
